Measured values pooled from the literature.
Protocols differ between the studies behind these lines.

Structure (SMILES)	tested on	assay	system	setting	quantity	result
O=C(C=Cc1ccccc1)Nc1cc(-c2ccnc(N3CCC(O)CC3)c2)ccn1	–	–	female Sprague-Dawley rat, plasma	intravenous, 5 mg/kg	half-life	28.2 min
CC(=Nc1ccc(N=Cc2cnccn2)cc1)N(C)C	–	–	male Sprague-Dawley rat, plasma	intravenous, 20 mg/kg	half-life	91.8 min
Nc1ccc(/C=C/C(=O)NCc2cc3cc(-c4ccc(C(=O)N5CCC(F)(F)CC5)cc4)cc(-c4ccc(F)cc4)c3o2)cn1	–	–	rat, plasma	intravenous, 1 mg/kg	half-life	337 min
O=C1CC[C@H](N2Cc3cc(N4CCN(CC5CCN(c6ccc([C@@H]7c8ccc(O)cc8CC[C@@H]7c7ccccc7)cc6)CC5)CC4)ccc3C2=O)C(=O)N1	–	–	female Sprague-Dawley rat, plasma	oral, 20 mg/kg, fasted	half-life	314 min
COc1cc(C2NC(=O)NC(C)=C2C(=O)OC(C)C)ccc1OCc1ccccc1 (stereo not shown)	MCF-10A	cell growth or viability, MTT	–	50 µM, 96 h	viability	91%
N#C[C@@]12C[C@@H]1[C@@H](n1cnc3c(N[C@@H](C4CCC4)C4CC4)nc(I)nc31)[C@H](O)[C@@H]2O	–	–	male Wistar rat, plasma	oral, 1 mg/kg	half-life	132 min
O=C(c1ccc(OCCN2CCCCC2)cc1)c1c(-c2ccc(O)cc2)sc2cc(O)ccc12	Broad substrate specificity ATP-binding cassette transporter ABCG2 (ABCG2, Homo sapiens, UniProt Q9UNQ0)	transporter uptake, inhibitor	Sf9	10 µM, pH 7, cell membranes	inhibition	~50%
CC1=C(C(=O)OC(C)C)C(c2cccc(O)c2)NC(=O)N1 (stereo not shown)	MCF-10A	cell growth or viability, MTT	–	50 µM, 96 h	viability	87%
C/C(=N\c1ccc(O)cc1)c1cc2ccccc2n1C	–	–	male Sprague-Dawley rat, plasma	intravenous, 5 mg/kg, 5 min, single dose	concentration	173 ng/mL
CC1=C(C(=O)OC(C)C)C(c2cccc(O)c2)NC(=S)N1 (stereo not shown)	MCF-10A	cell growth or viability, MTT	–	50 µM, 96 h	viability	93%
CC1(CN)CCN(c2cnc3c(Sc4ccncc4Cl)n[nH]c3n2)CC1	–	–	male Sprague-Dawley rat, plasma	oral, 10 mg/kg	half-life	148 min
COc1cc(C2NC(=O)NC(C)=C2C(=O)OC(C)C)cc(OC)c1OC (stereo not shown)	MCF-10A	cell growth or viability, MTT	–	50 µM, 96 h	viability	92%
COc1cccc2c1C(=O)c1c(O)c3c(c(O)c1C2=O)C[C@@](O)(C(=O)CO)C[C@@H]3O[C@H]1C[C@H](N)[C@H](O)[C@H](C)O1	K562	cell growth or viability, MTT	–	100 µg/mL	viability	23.9%
